ChEMBL document CHEMBL1131210, “5-(5,6-Dichloro-2-indolyl)-2-methoxy-2,4-pentadienamides: novel and selective inhibitors of the vacuolar H+-ATPase of osteoclasts with bone antiresorptive activity” (J Med Chem, 1998)

Legend:
[1] = In vitro inhibition of bone resorption by isolated Human osteoclastoma cells (ELISA); type: functional
Summary of the method: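 Collagenase-dispersed osteoclastoma cells, negatively selected with HLA-I Dynabeads, were settled on bone slices at 4000 cells/well. Compound was added at several concentrations, with 8 slices per concentration. After 48 h in D-MEM, type I collagen fragments released into the supernatant were quantified by ELISA.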

[2] = In vitro inhibition of bone resorption by isolated Human osteoclastoma cells by the number of excavations (pits/bone slice); type: functional
Summary of the method: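 Human giant-cell-tumour osteoclasts were HLA-I bead-depleted and seeded on bone slices (4000 cells/well), 8 slices per concentration, then cultured 48 h in D-MEM. Slices were glutaraldehyde-fixed and TRAP-stained, and cells were bleached off. Slices were gold-coated and resorption pits counted by light microscopy, expressed as pits/bone slice.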

[3] = target: T1, V-type proton ATPase 116 kDa subunit a 1 (Gallus gallus, UniProt Q9I8D0); test: Compound was tested for inhibition of V-ATPase from Chicken adrenal glands(cAG); type: tissue-based, Adrenal gland
T1 sequence (Q9I8D0 whole entry): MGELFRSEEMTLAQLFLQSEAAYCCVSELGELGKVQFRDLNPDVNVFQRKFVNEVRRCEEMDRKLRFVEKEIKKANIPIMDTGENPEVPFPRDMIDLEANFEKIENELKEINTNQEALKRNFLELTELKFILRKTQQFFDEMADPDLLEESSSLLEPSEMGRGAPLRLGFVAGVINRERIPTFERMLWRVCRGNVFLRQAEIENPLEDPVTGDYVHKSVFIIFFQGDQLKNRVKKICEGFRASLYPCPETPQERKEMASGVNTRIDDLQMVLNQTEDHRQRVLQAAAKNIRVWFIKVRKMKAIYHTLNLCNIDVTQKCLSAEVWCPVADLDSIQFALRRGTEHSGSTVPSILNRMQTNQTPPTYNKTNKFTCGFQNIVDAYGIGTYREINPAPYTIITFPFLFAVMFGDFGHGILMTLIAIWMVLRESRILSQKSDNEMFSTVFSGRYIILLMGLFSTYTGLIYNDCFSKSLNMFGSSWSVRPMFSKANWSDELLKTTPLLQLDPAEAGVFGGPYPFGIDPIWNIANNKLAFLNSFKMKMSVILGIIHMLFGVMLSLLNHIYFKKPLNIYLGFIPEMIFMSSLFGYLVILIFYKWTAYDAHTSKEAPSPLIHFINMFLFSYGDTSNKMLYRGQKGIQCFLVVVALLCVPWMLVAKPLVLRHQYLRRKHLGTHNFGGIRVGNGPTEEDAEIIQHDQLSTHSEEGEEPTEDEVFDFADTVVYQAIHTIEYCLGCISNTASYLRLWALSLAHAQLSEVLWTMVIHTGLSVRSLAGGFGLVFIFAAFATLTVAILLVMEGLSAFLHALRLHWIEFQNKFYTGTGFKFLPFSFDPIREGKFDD
Summary of the method: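 Bafilomycin-sensitive ATPase in purified microsomal membranes from whole chicken adrenal glands (two-step 35%/50% sucrose gradient), 20–40 μg protein/mL. Medium: 0.2 M sucrose, 50 mM KCl, 10 mM Hepes-Tris pH 7.4, 1 mM CDTA, 1 mM ATP, 0.1 mM molybdate, 5 μM valinomycin, 5 μM nigericin. Started with 5 mM MgSO4, 30 min at 37 °C, phosphate read by malachite green.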

[4] = target: T1, V-type proton ATPase 116 kDa subunit a 1; test: (§1) Compound was tested for inhibition of V-ATPase from Chicken osteoclasts (cOc)
Summary of the method: (§2)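 Bafilomycin-sensitive ATPase activity in sucrose-gradient-purified membrane vesicles from medullary bone of calcium-starved egg-laying hens, 20–40 μg protein/mL. Medium: 0.2 M sucrose, 50 mM KCl, 10 mM Hepes-Tris pH 8, 1 mM CDTA, 1 mM ATP, 0.1 mM molybdate, 5 μM valinomycin, 5 μM nigericin. Started with 5 mM MgSO4; 30 min, 37 °C; phosphate release by malachite green.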

[5] = target: V-type proton ATPase subunit B, kidney isoform (Homo sapiens, UniProt P15313); test: Compound was tested for inhibition of V-ATPase from human kidney cortex(hK)
Sequence of V-type proton ATPase subunit B, kidney isoform (P15313 whole entry, canonical isoform): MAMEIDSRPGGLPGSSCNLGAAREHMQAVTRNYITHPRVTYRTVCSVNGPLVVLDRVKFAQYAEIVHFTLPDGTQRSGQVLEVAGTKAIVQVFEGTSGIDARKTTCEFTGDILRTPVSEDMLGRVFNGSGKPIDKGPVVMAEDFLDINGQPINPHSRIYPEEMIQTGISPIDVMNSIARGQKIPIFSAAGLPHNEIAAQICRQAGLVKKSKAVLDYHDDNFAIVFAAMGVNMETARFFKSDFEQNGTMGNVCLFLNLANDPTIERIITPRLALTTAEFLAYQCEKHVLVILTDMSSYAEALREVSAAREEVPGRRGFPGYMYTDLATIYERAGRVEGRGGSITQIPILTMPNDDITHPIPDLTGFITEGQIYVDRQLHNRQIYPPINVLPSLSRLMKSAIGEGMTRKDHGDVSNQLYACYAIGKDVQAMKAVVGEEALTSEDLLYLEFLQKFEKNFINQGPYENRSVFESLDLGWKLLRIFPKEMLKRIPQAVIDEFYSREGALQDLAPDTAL
Summary of the method: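 Brush border membranes from frozen human kidney cortex, about 70 μg protein/mL. Bafilomycin-sensitive ATPase in 0.2 M sucrose, 50 mM KCl, 10 mM Hepes-Tris pH 7.4, 1 mM CDTA, 1 mM ATP, 0.1 mM molybdate, 5 μM valinomycin, 5 μM nigericin. Started with 5 mM MgSO4, 30 min at 37 °C, Pi measured colorimetrically (malachite green).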

[6] = target: T1, V-type proton ATPase 116 kDa subunit a 1; test: as §1; type: functional; summary of the method: as §2

SMILES	IC50 [1] [nM]	IC50 [2] [nM]	IC50 [3] [nM]	IC50 [4] [nM]	IC50 [5] [nM]	IC50 [6] [nM]
CO/C(=C\C=C\c1cc2cc(Cl)c(Cl)cc2[nH]1)C(=O)NCCCN1CCN(c2ncccn2)CC1	10	30	930	60	370	–
CO/C(=C\C=C\c1cc2cc(Cl)c(Cl)cc2[nH]1)C(=O)NC1C[C@H]2CC[C@@H](C1)N2C (some centres not stated)	30	30	2500	100	1320	–
CCN(CC)CCCNC(=O)/C(=C/C=C/c1cc2cc(Cl)c(Cl)cc2[nH]1)OC	140	180	2800	180	3000	–
CO/C(=C\C=C\c1cc2cc(Cl)c(Cl)cc2[nH]1)C(=O)NC1CC(C)(C)NC(C)(C)C1	30	40	820	80	440	–
COC(=O)/C(=C\C=C\c1cc2ccccc2[nH]1)OC	–	–	–	30000	–	30000
